This is an account of results in PMC3240942 (Molecular cell, 2011).

Assay [1] has as its target T1, Sirt1 (Mus musculus, UniProt Q923E4).
T1 sequence (Q923E4 1-737): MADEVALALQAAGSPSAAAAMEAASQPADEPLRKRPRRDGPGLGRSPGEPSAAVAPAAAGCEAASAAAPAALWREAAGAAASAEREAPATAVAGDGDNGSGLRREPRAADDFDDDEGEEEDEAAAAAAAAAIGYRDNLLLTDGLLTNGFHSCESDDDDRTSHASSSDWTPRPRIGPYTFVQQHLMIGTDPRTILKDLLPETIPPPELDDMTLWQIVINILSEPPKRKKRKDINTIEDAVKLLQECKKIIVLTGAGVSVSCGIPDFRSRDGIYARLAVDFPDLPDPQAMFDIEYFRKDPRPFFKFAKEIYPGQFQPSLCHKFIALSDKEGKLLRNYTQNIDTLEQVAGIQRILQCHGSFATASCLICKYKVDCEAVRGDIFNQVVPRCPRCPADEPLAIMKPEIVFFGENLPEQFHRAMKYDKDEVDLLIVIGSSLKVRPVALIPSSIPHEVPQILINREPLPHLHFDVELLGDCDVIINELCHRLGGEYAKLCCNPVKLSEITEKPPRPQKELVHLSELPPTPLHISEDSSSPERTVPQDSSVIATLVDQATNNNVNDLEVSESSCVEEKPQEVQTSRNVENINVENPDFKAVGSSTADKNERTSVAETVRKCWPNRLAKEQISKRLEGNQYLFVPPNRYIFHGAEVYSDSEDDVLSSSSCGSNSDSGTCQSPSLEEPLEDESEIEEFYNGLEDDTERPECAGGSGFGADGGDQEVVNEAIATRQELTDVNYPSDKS
Particulars: binds to deacetylase core of Sirt1; ref Kim et al., 2008; Zhao et al.; cited from earlier work.

For assay [2], the target named is T1, Sirt1. Nature of the assay: Inhibition of Sirt1 deacetylation of p53 in transfected H1299 cells. Format: cell-based. Particulars: 10-fold molar excess of expression vector, 20 μM etoposide 1 hr. In short, it runs like this:
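H1299 cells transiently co-transfected with expression vectors for p53 and V5-tagged Sirt1, plus a 10-fold molar excess of a vector expressing the Flag-tagged test peptide (with or without a nuclear localization signal). After 48 h, cells are exposed to 20 μM etoposide for 1 hr before harvest. Acetylated p53 is detected by immunoblot with an antibody specific for acetyl-K382.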

For “DBC1: Deleted in Breast Cancer 1, endogenous Sirt1 inhibitor”, the “effect on Sirt1 activity” value in the assay with Sirt1 [1] is given as “inhibits its activity”. In addition, in the assay with Sirt1 [2], the “inhibition of Sirt1 activity in vivo (p53 deacetylation)” value is on record as “also inhibited Sirt1 activity”.
